# Data as given in ChEMBL document CHEMBL4406897 (Bioorg Med Chem, 2019).
# Assays:
# Plasmodium falciparum [1] = test: (§1) Antimalarial activity against Plasmodium falciparum TM4/8.2 infected in human erythrocytes assessed as reduction in [3H]-hypoxanthine incorporation pretreated for 24 hrs followed by [3H]-hypoxanthine addition measured after 18 hrs by liquid scintillation counting method; assay type: functional, organism-based
# Dihydrofolate reductase [2] = molecular target: T1, Dihydrofolate reductase (Homo sapiens, UniProt P00374); test: Inhibition of human dihydrofolate reductase using dihydrofolate as substrate in presence of NADPH by UV-vis spectrophotometry analysis
# T1 sequence (P00374 whole entry): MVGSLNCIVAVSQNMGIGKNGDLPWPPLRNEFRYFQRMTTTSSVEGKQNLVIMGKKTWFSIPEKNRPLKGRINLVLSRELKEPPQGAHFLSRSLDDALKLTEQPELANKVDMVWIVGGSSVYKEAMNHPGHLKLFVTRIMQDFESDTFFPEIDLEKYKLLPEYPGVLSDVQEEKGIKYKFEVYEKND
# Plasmodium falciparum [3] = test: as §1, with “against pyrimethamine-resistant” for “against”, “V1/S expressing Dihydrofolate reductase N51I/C59R/S108N/I164L mutant” for “TM4/8.2”, “18” for “24”, “24” for “18”; assay type: functional, organism-based
# Summary of the method: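 P. falciparum V1/S kept in continuous culture in human erythrocytes at 37 °C under 3% CO2. Growth inhibition was read as [3H]-hypoxanthine incorporation.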
# Vero = test: Cytotoxicity against African green monkey Vero cells by sulforhodamine B assay; assay type: cell-based; details: Chlorocebus sabaeus
# [4] = Competitive inhibition of Plasmodium falciparum dihydrofolate reductase N51I/C59R/S108N/I164L quadruple mutant expressed in Escherichia coli BL21(DE3)pLysS using dihydrofolate as substrate in presence of NADPH by UV-vis spectrophotometry analysis
# Summary of the method: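 Quadruple-mutant PfDHFR expressed from a pET plasmid in E. coli BL21(DE3)pLysS, induced with 0.4 mM IPTG at 20 °C for 20 h. Cells lysed by French press at 18,000 psi. Enzyme purified on methotrexate-Sepharose in 20 mM potassium phosphate pH 7.0 with 50 mM KCl, 10 mM DTT, 0.1 mM EDTA and 20% glycerol. Activity read spectrophotometrically at 25 °C. Ki measured in microplate format, assuming competitive inhibition.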
# [5] = Competitive inhibition of wild type Plasmodium falciparum dihydrofolate reductase expressed in Escherichia coli BL21(DE3)pLysS using dihydrofolate as substrate in presence of NADPH by UV-vis spectrophotometry analysis
# Summary of the method: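 Wild-type PfDHFR expressed from pET plasmid after 0.4 mM IPTG induction at 20 °C for 20 h. Cells lysed by French press at 18,000 psi. Enzyme purified on methotrexate-Sepharose in 20 mM potassium phosphate pH 7.0 with 0.1 mM EDTA, 10 mM DTT, 50 mM KCl and 20% glycerol. Activity read spectrophotometrically at 25 °C. Ki measured in microplate format, assuming competitive inhibition.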
# dihydrofolate reductase [6] = test: Selectivity ratio of Ki for human dihydrofolate reductase to Ki for Plasmodium falciparum dihydrofolate reductase N51I/C59R/S108N/I164L quadruple mutant; assay type: toxicity; details: read-out: Ratio Ki
# Plasmodium falciparum [7] = test: Ratio of compound IC50 to pyrimethamine IC50 for antimalarial activity against Plasmodium falciparum V1/S infected in human erythrocytes; assay type: functional
# Plasmodium falciparum [8] = test: Ratio of compound IC50 to pyrimethamine IC50 for antimalarial activity against Plasmodium falciparum TM4/8.2 infected in human erythrocytes; assay type: functional
# dihydrofolate reductase [9] = test: Selectivity ratio of Ki for human dihydrofolate reductase to Ki for wild type Plasmodium falciparum TM4/8.2 dihydrofolate reductase; assay type: toxicity; details: read-out: Ratio Ki
# [10] = Selectivity ratio of IC50 for African green monkey Vero cells to IC50 for Plasmodium falciparum TM4/8.2 infected in human erythrocytes; assay type: toxicity, cell-based; details: read-out: Ratio IC50
# [11] = Selectivity ratio of IC50 for African green monkey Vero cells to IC50 for Plasmodium falciparum V1/S infected in human erythrocytes; assay type: toxicity, cell-based; details: read-out: Ratio IC50
smiles,measurement,setting,value
Cl.Nc1nc(N)c(-c2cccc(Cl)c2)c(CCc2ccccc2OCCCc2ccccc2)n1,IC50,Plasmodium falciparum [1],6250 nM
same,Ki,Dihydrofolate reductase [2],Active
same,IC50,Plasmodium falciparum [3],5.5 µM
same,IC50,Vero,0.65 µM
Cl.Nc1nc(N)c(-c2ccccc2)c(CCCCOc2ccccc2)n1,IC50,Plasmodium falciparum [1],360 nM
same,Ki,[4],1.73 nM
same,Ki,Dihydrofolate reductase [2]; read-out: Ki,48.7 nM
same,IC50,Plasmodium falciparum [3],11.2 µM
same,IC50,Vero,15.4 µM
Cl.Nc1nc(N)c(-c2ccccc2)c(CCc2ccccc2OCCCc2ccccc2)n1,IC50,Plasmodium falciparum [1],6730 nM
same,Ki,Dihydrofolate reductase [2]; read-out: Ki,27.3 nM
same,IC50,Plasmodium falciparum [3],6.15 µM
same,IC50,Vero,4.96 µM
Cl.Nc1nc(N)c(-c2cccc(Cl)c2)c(COc2cccc(OCCCC(=O)O)c2)n1,IC50,Plasmodium falciparum [1],1800 nM
same,Ki,Dihydrofolate reductase [2]; read-out: Ki,74.2 nM
same,IC50,Plasmodium falciparum [3],6.2 µM
same,IC50,Vero,> 100 µM
Cl.Nc1nc(N)c(-c2ccccc2)c(CCCOc2cccc(OCC(=O)O)c2)n1,IC50,Plasmodium falciparum [1],71 nM
same,Ki,[4],0.5 nM
same,Ki,Dihydrofolate reductase [2]; read-out: Ki,18.2 nM
same,IC50,Plasmodium falciparum [3],2.71 µM
same,IC50,Vero,> 10 µM
Cl.Nc1nc(N)c(-c2cccc(Cl)c2)c(CCCOc2cccc(OCCCC(=O)O)c2)n1,IC50,Plasmodium falciparum [1],49 nM
same,Ki,[4],0.98 nM
same,Ki,Dihydrofolate reductase [2]; read-out: Ki,19.6 nM
same,IC50,Plasmodium falciparum [3],0.44 µM
same,IC50,Vero,> 10 µM
Cl.Nc1nc(N)c(-c2cccc(Cl)c2)c(CCc2ccccc2OCc2ccccc2)n1,IC50,Plasmodium falciparum [1],1940 nM
same,Ki,[4],3.06 nM
same,Ki,Dihydrofolate reductase [2]; read-out: Ki,14.4 nM
same,IC50,Plasmodium falciparum [3],4.81 µM
same,IC50,Vero,0.4 µM
Cl.Nc1nc(N)c(-c2ccccc2)c(COc2cccc(OCC(=O)O)c2)n1,IC50,Plasmodium falciparum [1],52600 nM
same,Ki,Dihydrofolate reductase [2]; read-out: Ki,509 nM
same,IC50,Plasmodium falciparum [3],> 100 µM
same,IC50,Vero,> 100 µM
Cl.Nc1nc(N)c(-c2cccc(Cl)c2)c(CCCCCOc2ccccc2)n1,IC50,Plasmodium falciparum [1],430 nM
same,Ki,[4],3.2 nM
same,Ki,Dihydrofolate reductase [2]; read-out: Ki,18.4 nM
same,IC50,Plasmodium falciparum [3],9.17 µM
same,IC50,Vero,7.21 µM
CCc1nc(N)nc(N)c1-c1ccc(Cl)cc1 [PYRIMETHAMINE],Ki,[5],0.6 nM
same,Ki,[4],385 nM
same,IC50,Plasmodium falciparum [3],> 100 µM
Cl.Nc1nc(N)c(-c2ccccc2)c(CCCCOc2cccc(OCC(=O)O)c2)n1,IC50,Plasmodium falciparum [1],58 nM
same,Ki,[5],0.5 nM
same,selectivity ratio,dihydrofolate reductase [6],44.2
same,Ki,[4],1.04 nM
same,Ki,Dihydrofolate reductase [2]; read-out: Ki,46 nM
same,IC50,Plasmodium falciparum [3],> 1 µM
same,IC50,Vero,> 1 µM
same,Ratio IC50,Plasmodium falciparum [7],0.01
same,Ratio IC50,Plasmodium falciparum [8],0.73
same,selectivity ratio,dihydrofolate reductase [9],91.9
same,selectivity ratio,[10],> 17.2
Cl.Nc1nc(N)c(-c2cccc(Cl)c2)c(CCCCOc2ccccc2)n1,IC50,Plasmodium falciparum [1],340 nM
same,Ki,[4],1.49 nM
same,Ki,Dihydrofolate reductase [2]; read-out: Ki,12.8 nM
same,IC50,Plasmodium falciparum [3],6.94 µM
same,IC50,Vero,5.15 µM
CCOC(=O)CCCOc1ccccc1CCc1nc(N)nc(N)c1-c1ccccc1.Cl,IC50,Plasmodium falciparum [1],1250 nM
same,Ki,Dihydrofolate reductase [2]; read-out: Ki,32.4 nM
same,IC50,Plasmodium falciparum [3],> 10 µM
same,IC50,Vero,> 10 µM
Cl.Nc1nc(N)c(-c2cccc(Cl)c2)c(CCCCOc2cccc(OCC(=O)O)c2)n1,IC50,Plasmodium falciparum [1],43 nM
same,Ki,[4],0.72 nM
same,Ki,Dihydrofolate reductase [2]; read-out: Ki,13.4 nM
same,IC50,Plasmodium falciparum [3],1.42 µM
same,IC50,Vero,> 50 µM
Cl.Nc1nc(N)c(-c2ccccc2)c(CCc2ccccc2OCc2ccccc2)n1,IC50,Plasmodium falciparum [1],650 nM
same,Ki,Dihydrofolate reductase [2]; read-out: Ki,22.1 nM
same,IC50,Plasmodium falciparum [3],4.37 µM
same,IC50,Vero,1.87 µM
Cl.Nc1nc(N)c(-c2cccc(Cl)c2)c(CCCCOc2cccc(OCCCC(=O)O)c2)n1,IC50,Plasmodium falciparum [1],51 nM
same,Ki,[4],0.93 nM
same,Ki,Dihydrofolate reductase [2]; read-out: Ki,21.7 nM
same,IC50,Plasmodium falciparum [3],3 µM
same,IC50,Vero,> 100 µM
Cl.Nc1nc(N)c(-c2ccccc2)c(CCCOc2cccc(OCCCC(=O)O)c2)n1,IC50,Plasmodium falciparum [1],52 nM
same,Ki,[4],1.26 nM
same,Ki,Dihydrofolate reductase [2]; read-out: Ki,29.1 nM
same,IC50,Plasmodium falciparum [3],0.54 µM
same,IC50,Vero,> 25 µM
CCc1nc(N)nc(N)c1-c1ccccc1,IC50,Plasmodium falciparum [1],720 nM
same,Ki,Dihydrofolate reductase [2]; read-out: Ki,10.4 nM
same,IC50,Plasmodium falciparum [3],> 50 µM
Cl.Nc1nc(N)c(-c2ccccc2)c(CCCCOc2cccc(OCCCC(=O)O)c2)n1,IC50,Plasmodium falciparum [1],71 nM
same,Ki,[4],1.24 nM
same,Ki,Dihydrofolate reductase [2]; read-out: Ki,34.8 nM
same,IC50,Plasmodium falciparum [3],3.91 µM
same,IC50,Vero,> 100 µM
Cl.Nc1nc(N)c(-c2ccccc2)c(CCCCCOc2ccccc2)n1,IC50,Plasmodium falciparum [1],380 nM
same,Ki,[5],0.3 nM
same,selectivity ratio,dihydrofolate reductase [6],9.11
same,Ki,[4],3.61 nM
same,Ki,Dihydrofolate reductase [2]; read-out: Ki,32.9 nM
same,IC50,Plasmodium falciparum [3],7.89 µM
same,selectivity ratio,[11],1
same,IC50,Vero,7.91 µM
same,Ratio IC50,Plasmodium falciparum [7],0.08
same,Ratio IC50,Plasmodium falciparum [8],4.75
same,selectivity ratio,dihydrofolate reductase [9],110
same,selectivity ratio,[10],20.8
Cl.Nc1nc(N)c(-c2cccc(Cl)c2)c(COc2cccc(OCC(=O)O)c2)n1,IC50,Plasmodium falciparum [1],6010 nM
same,Ki,Dihydrofolate reductase [2]; read-out: Ki,52.4 nM
same,IC50,Plasmodium falciparum [3],11.4 µM
same,IC50,Vero,> 10 µM
Cl.Nc1nc(N)c(-c2ccccc2)c(CCCOc2ccccc2)n1,IC50,Plasmodium falciparum [1],130 nM
same,Ki,[4],1.37 nM
same,Ki,Dihydrofolate reductase [2]; read-out: Ki,12.5 nM
same,IC50,Plasmodium falciparum [3],15.1 µM
same,IC50,Vero,1.39 µM
Cl.Nc1nc(N)c(-c2cccc(Cl)c2)c(CCCOc2ccccc2)n1,IC50,Plasmodium falciparum [1],170 nM
same,Ki,[5],0.24 nM
same,selectivity ratio,dihydrofolate reductase [6],7.52
same,Ki,[4],1.16 nM
same,Ki,Dihydrofolate reductase [2]; read-out: Ki,8.72 nM
same,IC50,Plasmodium falciparum [3],3.42 µM
same,selectivity ratio,[11],0.14
same,IC50,Vero,0.47 µM
same,Ratio IC50,Plasmodium falciparum [7],0.03
same,Ratio IC50,Plasmodium falciparum [8],2.13
same,selectivity ratio,dihydrofolate reductase [9],36.3
same,selectivity ratio,[10],2.76
CCOC(=O)CCCOc1ccccc1CCc1nc(N)nc(N)c1-c1cccc(Cl)c1,IC50,Plasmodium falciparum [1],710 nM
same,Ki,Dihydrofolate reductase [2]; read-out: Ki,23.4 nM
same,IC50,Plasmodium falciparum [3],5.24 µM
same,IC50,Vero,8.13 µM
Cl.Nc1nc(N)c(-c2ccccc2)c(COc2cccc(OCCCC(=O)O)c2)n1,IC50,Plasmodium falciparum [1],5240 nM
same,Ki,Dihydrofolate reductase [2]; read-out: Ki,556 nM
same,IC50,Plasmodium falciparum [3],31.1 µM
same,IC50,Vero,> 50 µM
Cl.Nc1nc(N)c(-c2cccc(Cl)c2)c(CCCOc2cccc(OCC(=O)O)c2)n1,IC50,Plasmodium falciparum [1],48 nM
same,Ki,[4],0.41 nM
same,Ki,Dihydrofolate reductase [2]; read-out: Ki,13.6 nM
same,IC50,Plasmodium falciparum [3],0.43 µM
same,IC50,Vero,> 50 µM
